# Compound activity (PubChem BioAssay)
# PfM18AAP inh = PfM18AAP inhibitors, malaria aminopeptidase, primary screen, biochemical, QFRET, recombinant enzyme. M18 aspartyl aminopeptidase (Plasmodium falciparum 3D7). H-Glu-NHMec fluorogenic cleavage. inhibition, % at 7.35 µM. 290,000 tested, 1.2% active. AID 1822, 2009;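 active = inhibition above the campaign mean inhibition over all tested compounds plus 3 SD, cut at about 28% in these data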;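 also: 0% = plate median of test compound wells and 100% = 2 mM ZnCl2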
# Fh CTSL1 inh = Fasciola hepatica cathepsin L1 inhibitors, primary screen, counter-screen for PFM18AAP inhibitor project, biochemical, QFRET, fluorogenic peptide substrate; recombinant F. hepatica cathepsin L1, Z-Leu-Arg-MCA fluorescence; inhibition, % at 5.96 µM; 300,000 tested, 0.49% active;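 active = inhibition above the mean of all tested compounds plus 3 SD, set per screening campaign, cut at about 17% in these data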;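 also: 0% = plate median of test compound wells and 100% = 1 µM Z-Phe-Ala-diazomethylketone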
# GAA850 FXN act = FXN promoter activators, primary screen, cell-based, luciferase luminescence, HEK293 lucGAA850; 360,000 tested, 0.56% active; HEK293 lucGAA850 FXN promoter luciferase reporter, 24 h; percent of 10 µM SAHA response; AID 540364, 2011; activation, % at 6 µM;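 active = activation above the average of all compounds screened plus 3 SD, cutoff fixed separately per campaign, cut at about 7.5% in these data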;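 also: 0% = DMSO wells and 100% = 10 µM SAHA wells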
# HDAC3 inh = HDAC3 deacetylase inhibitors, primary screen, biochemical, fluorescence, cell-free homogeneous; 320,000 tested, 0.15% active; inhibition, % at 8.3 µM; Histone deacetylase 3 (Homo sapiens), O15379; recombinant HDAC3, fluorogenic peptide/trypsin coupled; in the data active = inhibition above about 26%, passing the limit was not always enough; inconclusive = no clear call, values can overlap the other calls
# Target sequence (O15379 whole entry, looked up): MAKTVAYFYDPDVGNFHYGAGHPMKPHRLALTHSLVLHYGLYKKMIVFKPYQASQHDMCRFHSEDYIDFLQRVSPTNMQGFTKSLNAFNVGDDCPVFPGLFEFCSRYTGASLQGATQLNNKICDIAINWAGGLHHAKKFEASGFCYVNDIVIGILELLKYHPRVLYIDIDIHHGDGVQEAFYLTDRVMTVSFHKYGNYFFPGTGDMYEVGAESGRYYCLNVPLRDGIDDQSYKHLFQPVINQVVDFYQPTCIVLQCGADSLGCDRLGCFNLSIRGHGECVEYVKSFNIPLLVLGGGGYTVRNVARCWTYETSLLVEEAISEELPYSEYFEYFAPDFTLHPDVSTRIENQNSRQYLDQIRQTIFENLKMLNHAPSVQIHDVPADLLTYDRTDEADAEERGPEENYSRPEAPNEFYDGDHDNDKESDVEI
# SENP1 FRET inh = human SENP1 catalytic domain inhibitors, primary screen, biochemical, FRET, uHTS. 360,000 tested, 0.21% active. inhibition, % at 10 µM. recombinant SENP1 catalytic domain, CyPet-SUMO1-YPet FRET cleavage. AID 624204, 2012. Sentrin-specific protease 1 (Homo sapiens), Q9P0U3;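 active = inhibition at least 30% at 10 µM, raw YFP signal under a set limit, fluorescence ratio 0.5 to 1.5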;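 also: 0% = enzyme with DMSO and 100% = no enzyme wells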
# Target sequence (Q9P0U3 419-644 limits assumed): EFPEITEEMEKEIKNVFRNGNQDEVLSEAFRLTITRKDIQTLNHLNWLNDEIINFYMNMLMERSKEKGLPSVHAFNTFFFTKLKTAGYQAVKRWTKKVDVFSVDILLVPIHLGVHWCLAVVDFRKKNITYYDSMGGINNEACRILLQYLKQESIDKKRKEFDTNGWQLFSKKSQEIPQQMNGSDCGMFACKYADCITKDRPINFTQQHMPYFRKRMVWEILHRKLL
#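 Material: hSENP1 catalytic domain, recombinant; medium: Tris pH 8 with BME, BSA, NP40 and catalase; compound: single concentration of 10 µM compound, 0.5% DMSO final; technique: FRET read of cyan and yellow fluorescence; timing: 50 min enzyme reaction, room temperature, light-protected; reagent: SFCypet-SUMO1-SFYpet substrate at 25 nM; control set: no-enzyme low, enzyme-DMSO high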
# AHR act = AHR activators, primary screen, cell-based, luminescence, luciferase reporter, human | Aryl hydrocarbon receptor (Homo sapiens), P35869 | AHR-responsive luciferase reporter cells | activation, % at 5 µM | 320,000 tested, 2.5% active; in the data active = activation above about 47%;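 also: 0% = vehicle wells and 100% = reference agonist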
# Starred values were filed as active, the others as inactive; u = inconclusive; x = no result given. Only some compounds are listed: those with a hit (about 4.2% of all), similar ones and a draw of the others.
SMILES,PfM18AAP inh,Fh CTSL1 inh,GAA850 FXN act,HDAC3 inh,SENP1 FRET inh,AHR act
CCc1ccc(S(=O)(=O)/N=C2\C=C(Nc3ccc(O)cc3)C(=O)c3ccccc32)cc1,4.3,63.4*,-12.8,13.0,2.6,16.0
C[n+]1ccc(/C=C/c2ccccc2O)c2ccccc21,-6.9,-1.6,-0.9,9.3,-10.8,63.4*
COc1ccccc1OCCn1cc(/C=N/NC(N)=S)c2ccccc21,6.8,95.1*,-0.8,0.3,2.5,69.5*
O=C(NCCCN1CCOCC1)C1CCN(S(=O)(=O)c2cccc(C(F)(F)F)c2)CC1,x,x,-0.5,-2.8,0.2,0.4
O=C(CNC(=O)c1ccco1)N=Nc1c(O)n(CCc2ccccc2)c2ccccc12,11.1,0.8,-2.1,5.4,2.1,58.7*
Cc1nn(C(C)C)c(C)c1CN1CCC(C(=O)Nc2cccc(-c3cccc(F)c3)c2)CC1,0.6,-1.0,-0.1,-7.2,1.1,8.9
CC(C)(C)OC(=O)N[C@@H](Cc1ccccc1)c1nnc(S(=O)(=O)Cc2cccc(F)c2)o1,-121.4,31.5*,x,69.2*,x,0.0
COc1ccc(/C=C/c2nc(N)nc(-c3ccccc3O)n2)cc1,7.2,7.0,3.7,3.4,0.5,59.4*
COc1ccc(S(=O)(=O)N(C)CC(=O)NCc2ccco2)cc1OC,4.6,-1.1,1.7,-0.2,-4.2,-0.6
COc1ccc(-c2nn(-c3ccccc3)cc2/C=N/NC(=S)NC(C)C)cc1OC,3.1,0.1,0.8,u,0.6,55.3*
COC(=O)NN=C1CCC(c2ccccc2)CC1 (stereo unspecified),-12.8,x,1.0,-7.0,3.0,x
COc1ccc2nc(NC(=O)c3ccc([N+](=O)[O-])o3)sc2c1,-3.3,6.4,2.2,-0.5,-8.7,52.1*
CN=c1sc2ccccc2n1CC(O)COCc1ccco1 (stereo unspecified),13.7,-3.3,-2.0,4.8,1.0,10.6
COc1ccc(-c2cc3ccccc3[nH]2)cc1,6.9,-3.5,4.7,-17.0,-14.3,20.7
CCOC(=O)c1[nH]c2ccc(OCC)cc2c1NC(=O)CN1CCCC(C)C1 (stereo unspecified),10.1,5.6,1.6,-19.7,0.5,38.9
O=C(CSc1nc2ccc(Cl)cc2[nH]1)c1c[nH]c2ccccc12,-12.8,-0.1,1.4,-1.1,-8.6,76.8*
Cc1ccc(-c2cc(C(=O)N/N=C/c3c(C)nn(C)c3C)c3ccccc3n2)cc1C,-5.8,5.2,-0.5,1.7,4.5,61.2*
CC(NCC(O)COCCC12CC3CC(CC(C3)C1)C2)c1ccccc1 (stereo unspecified),-3.1,0.0,5.6,-1.0,1.1,-1.3
CC(=O)c1ccccc1NC(=O)COC(=O)C1=NN(c2ccccc2)C(=O)CC1,x,x,-0.7,x,-0.6,x
Nc1cc(OC(=O)c2ccc(F)cc2)nn1S(=O)(=O)c1ccc(F)cc1,-9.0,-10.3,-0.2,60.0*,5.5,0.5
COc1ccc2nc(NC(=O)Nc3ccccc3OC)sc2c1,0.0,2.0,-3.3,6.1,-1.4,2.5
CC(C)=CCSc1nnc([C@@H](NC(=O)OC(C)(C)C)C(C)C)o1,-2.2,36.5*,-3.1,-1.8,-0.7,-1.6
C=CCc1cccc(CNc2ccc(Br)cc2)c1O,-10.0,2.0,2.6,3.9,1.0,70.6*
O=C(O)C1CC=CCC1C(=O)N1CCCC1 (stereo unspecified),-2.6,18.0*,-1.0,1.5,1.9,0.2
CC(=O)NC(Cc1ccccc1)C(=O)Oc1ccc2ccccc2c1 (stereo unspecified),x,x,-0.6,x,-1.7,x
SMILES,PfM18AAP inh,Fh CTSL1 inh,GAA850 FXN act,HDAC3 inh,SENP1 FRET inh,AHR act
O=C(Nc1ccc2c(c1)OCO2)Oc1ccccc1,-1.4,-2.2,3.1,3.3,-4.1,88.5*
N=c1n(CCN2CCCCC2)c2ccccc2n1CC(=O)c1ccc(Cl)c(Cl)c1,2.3,7.8,1.8,-4.9,1.4,110.6*
CC1CC2(CC(CN(C3CCCCC3)C3CCCCC3)OC2=O)C(=O)O1 (stereo unspecified),x,x,x,x,-2.9,x
CC(=O)COc1cccc2ccc(/C=C/c3ccc(Br)s3)nc12,0.8,2.8,2.3,-4.3,-20.4,72.0*
CCN(CC(=O)NCc1cccs1)C(=O)COc1ccc(C(C)=O)cc1,x,x,0.3,5.5,2.8,-0.9
NC(=O)c1ccccc1NC(=O)CN1CCN(Cc2ccc(Cl)cc2Cl)CC1,-3.9,1.9,0.3,7.9,1.1,-0.5
O=c1oc2ccccc2c(Nc2cc3ccccc3cc2O)c1[N+](=O)[O-],4.8,-1.9,0.8,5.8,4.5,62.7*
FC(F)(F)c1ccc(C2NCCc3sccc32)cc1 (stereo unspecified),-6.6,3.7,2.7,0.1,-2.6,64.8*
COc1ccc(-c2ccc(SCC(=O)NCc3ccco3)nn2)cc1,-7.0,0.4,3.1,-0.9,0.9,9.3
O=C(Nc1c(C(=O)N2CCC(N3CCCCC3)CC2)oc2ccccc12)c1ccc(F)cc1,-0.2,1.9,2.1,-2.9,-0.8,-5.7
O=C(COC(=O)/C=C/c1cccc(F)c1)NC1CCCCC1,x,x,4.2,x,3.6,x
CC(C)n1cnc2c(Nc3cccc(F)c3)nc(NCCO)nc21,x,-0.7,2.5,-6.4,-6.6,66.4*
N#CC1=C2SCN(c3ccccc3)CN2C(=O)CC1c1c(Cl)cccc1Cl (stereo unspecified),36.1*,-1.0,1.4,60.7*,-8.9,2.2
N#Cc1cc(C#N)c(SCC(=O)N2CC(=O)Nc3ccccc32)nc1N,x,x,2.6,-3.1,-17.6,21.1
COc1ccc(C)cc1NC(=O)C(OC(=O)CNC(=O)c1cc(C)cc(C)c1)c1ccccc1 (stereo unspecified),-3.0,-7.3,0.5,-0.7,1.5,67.4*
CC(C)CCNC(=O)c1ccc(CSCc2cccc(F)c2)o1,2.2,3.1,1.0,0.0,2.3,-1.9
O/N=C\c1ccc(-c2ccccc2)o1,-3.5,0.7,4.4,8.2,4.1,5.9
C=CCCC(=O)Nc1nc(C)c(-c2csc(Nc3cc(Cl)ccc3OC)n2)s1,-2.1,0.3,-1.0,3.6,-8.4,72.0*
Cc1nc2ccccc2n1C(c1cccnc1)c1nc2ccccc2[nH]1 (stereo unspecified),x,x,x,x,0.8,x
